# According to ChEMBL document CHEMBL3585321, “Synthesis and antimicrobial activity of chloramphenicol-polyamine conjugates” (Bioorg Med Chem, 2015):
# Active and inactive are the calls of the source. No cut-off for these calls is given here.
# Key:
# Escherichia coli [1] = experiment: Antibacterial activity against wild type Escherichia coli K-12 assessed as inhibition of bacterial growth; format: functional, organism-based
# Staphylococcus aureus [2] = experiment: Antibacterial activity against wild type Staphylococcus aureus assessed as inhibition of bacterial growth; format: functional, organism-based
# Escherichia coli [3] = experiment: Reduction in spermidine content in Escherichia coli K-12 at 35.5 uM by UV and mass spectrometry (reference value: 1.63 +/- 0.5 umol/g w.w); format: functional
# Escherichia coli [4] = experiment: Reduction in protein content in Escherichia coli K-12 at 35.5 uM (reference value: 57 +/- 6.35 mg/g w.w); format: functional
# Escherichia coli [5] = experiment: Antibacterial activity against Escherichia coli lacking chromosomal rrn alleles and containing pKK35 plasmids possessing 23S rRNA A2058G mutant assessed as inhibition of bacterial growth; format: functional, organism-based
# [6] = Inhibition of Escherichia coli K-12 70S ribosome poly(U)-programmed ribosome (complex C) bearing tRNAPhe at E-site and Ac[3H]Phe-tRNA at P-site assessed as reduction in peptide bond formation using puromycin(S) substrate
# Staphylococcus aureus [7] = experiment: Antibacterial activity against wild type Staphylococcus aureus assessed as inhibition of bacterial growth at antibacterial IC50 level in presence of 10 times IC50 levels of spermidine; format: functional, organism-based
# Summary of the method: (§1)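 Cells started at A560 0.020 in M9 medium with drug at its own growth IC50, alone or with putrescine, spermidine or spermine at 10×IC50. Cultures run until the drug-free control reached A560 0.800. Growth given as percent of control optical density. At least three experiments, two replicates each, mean±SD, p<0.05.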
# Escherichia coli [8] = experiment: Reduction in putrescine content in Escherichia coli K-12 at 35.5 uM by UV and mass spectrometry (reference value: 7.6 +/- 1.2 umol/g w.w); format: functional
# Escherichia coli [9] = experiment: Antibacterial activity against wild type Escherichia coli K-12 assessed as inhibition of bacterial growth at antibacterial IC50 level in presence of 10 times IC50 levels of spermidine; format: functional, organism-based; summary of the method: as §1
# Escherichia coli [10] = experiment: Antibacterial activity against wild type Escherichia coli K-12 assessed as inhibition of bacterial growth at antibacterial IC50 level in presence of 10 times IC50 levels of putrescine; format: functional, organism-based; summary of the method: as §1
# Escherichia coli [11] = experiment: Antibacterial activity against wild type Escherichia coli K-12 assessed as inhibition of bacterial growth at antibacterial IC50 level in presence of 10 times IC50 levels of spermine; format: functional, organism-based; summary of the method: as §1
# Staphylococcus aureus [12] = experiment: Antibacterial activity against methicillin-resistant Staphylococcus aureus GRE2691 assessed as inhibition of bacterial growth; format: functional, organism-based
# Escherichia coli [13] = experiment: Ratio of Vmax to Km for Escherichia coli chloramphenicol acetyltransferase assessed as coenzyme A formation using acetyl coenzyme A at 0.154 mM
# Escherichia coli [14] = experiment: Antibacterial activity against Escherichia coli lacking chromosomal rrn alleles and containing pKK35 plasmids possessing 23S rRNA A2503C mutant assessed as inhibition of bacterial growth; format: functional, organism-based
# Escherichia coli K-12 [15] = experiment: Drug metabolism in Escherichia coli K-12 assessed as N8,N8-dibenzylspermidine formation at 35.5 uM by RP-HPLC method; format: ADME, organism-based; details: escherichia coli k-12, in vivo
# Summary of the method: (§2)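 Washed cells homogenized in 0.6 M HClO4 and centrifuged. Supernatant checked by RP-HPLC for released N8,N8-dibenzylspermidine.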
# Staphylococcus aureus [16] = experiment: Antibacterial activity against wild type Staphylococcus aureus assessed as inhibition of bacterial growth at antibacterial IC50 level in presence of 10 times IC50 levels of spermine; format: functional, organism-based; summary of the method: as §1
# Staphylococcus aureus [17] = experiment: Antibacterial activity against methicillin-resistant Staphylococcus aureus GRE2372 assessed as inhibition of bacterial growth; format: functional, organism-based
# Escherichia coli [18] = experiment: Antibacterial activity against Escherichia coli Rosetta(DE3) containing rare tRNA genes and chloramphenicol resistant gene in pLysS plasmid assessed as inhibition of bacterial growth; format: functional, organism-based
# Summary of the method: (§3)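 IC50 from bacterial cultures grown in LB medium without drug or with drug across a range of concentrations, reported in μM. Three independent experiments, each with two replicates, given as mean±SD.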
# Escherichia coli [19] = experiment: Reduction in putrescine content in Escherichia coli K-12 at 35.5 uM after 3 hrs by UV and mass spectrometry; format: functional; details: K-12, 3 h
# Staphylococcus aureus [20] = experiment: Antibacterial activity against wild type Staphylococcus aureus assessed as inhibition of bacterial growth at antibacterial IC50 level in presence of 10 times IC50 levels of putrescine; format: functional, organism-based; summary of the method: as §1
# Staphylococcus aureus [21] = experiment: Antibacterial activity against methicillin-resistant Staphylococcus aureus GRE2272 assessed as inhibition of bacterial growth; format: functional, organism-based
# Escherichia coli [22] = experiment: Activity of Escherichia coli chloramphenicol acetyltransferase assessed as coenzyme A formation using acetyl coenzyme A at 0.154 mM
# Escherichia coli [23] = experiment: Reduction in spermidine content in Escherichia coli K-12 at 35.5 uM after 3 hrs by UV and mass spectrometry; format: functional; details: K-12, 3 h
# Escherichia coli [24] = experiment: Antibacterial activity against Escherichia coli BL21(DE3) expressing delta-tolC gene assessed as inhibition of bacterial growth; format: functional, organism-based; summary of the method: as §3
# Escherichia coli K-12 [25] = experiment: Drug level in Escherichia coli K-12 at 35.5 uM by RP-HPLC method; format: ADME, organism-based; details: in vivo
# Escherichia coli [26] = experiment: Potency index, ratio of IC50 against wild type Escherichia coli K-12 to IC50 against Escherichia coli BL21(DE3) expressing delta-tolC gene; format: functional
# Escherichia coli [27] = experiment: Reduction in putrescine content in Escherichia coli K-12 at 9.4 uM by UV and mass spectrometry (reference value: 7.6 +/- 1.2 umol/g w.w); format: functional
# Escherichia coli [28] = experiment: Reduction in putrescine content in Escherichia coli K-12 at 9.4 uM after 3 hrs by UV and mass spectrometry; format: functional; details: K-12, 3 h
# Escherichia coli K-12 [29] = experiment: Drug level in Escherichia coli K-12 at 9.4 uM by RP-HPLC method; format: ADME, organism-based; details: in vivo
# Escherichia coli K-12 [30] = experiment: Drug metabolism in Escherichia coli K-12 assessed as N8,N8-dibenzylspermidine formation at 9.4 uM by RP-HPLC method; format: ADME, organism-based; details: escherichia coli k-12, in vivo; summary of the method: as §2
# Escherichia coli [31] = experiment: Reduction in spermidine content in Escherichia coli K-12 at 9.4 uM by UV and mass spectrometry (reference value: 1.63 +/- 0.5 umol/g w.w); format: functional
# Escherichia coli [32] = experiment: Reduction in spermidine content in Escherichia coli K-12 at 9.4 uM after 3 hrs by UV and mass spectrometry; format: functional; details: K-12, 3 h
# Escherichia coli [33] = experiment: Reduction in protein content in Escherichia coli K-12 at 9.4 uM (reference value: 57 +/- 6.35 mg/g w.w); format: functional
structure (smiles),measurement,setting,value
O=C(CCC(=O)N[C@H](CO)[C@H](O)c1ccc([N+](=O)[O-])cc1)NCCCNCCCCN(Cc1ccccc1)Cc1ccccc1,IC50,Escherichia coli [1],35.5 µM
same,IC50,Staphylococcus aureus [2],13.7 µM
same,Activity,Escherichia coli [3],0.35 µmol/g
same,Activity,Escherichia coli [4],21.8 mg/g
same,IC50,Escherichia coli [5],32.3 µM
same,Ki,[6],0.6 µM
same,growth inhibition (GI),Staphylococcus aureus [7],inactive
same,Activity,Escherichia coli [8],0.46 µmol/g
same,growth inhibition (GI),Escherichia coli [9],inactive
same,growth inhibition (GI),Escherichia coli [10],inactive
same,growth inhibition (GI),Escherichia coli [11],inactive
same,IC50,Staphylococcus aureus [12],> 200 µM
same,Vmax/Km,Escherichia coli [13],0.085 min⁻¹
same,IC50,Escherichia coli [14],37.1 µM
same,Drug metabolism,Escherichia coli K-12 [15],metabolite_notdetected
same,growth inhibition (GI),Staphylococcus aureus [16],inactive
same,IC50,Staphylococcus aureus [17],> 100 µM
same,IC50,Escherichia coli [18],42.5 µM
same,inhibition at 35.5 µM,Escherichia coli [19],90%
same,growth inhibition (GI),Staphylococcus aureus [20],inactive
same,IC50,Staphylococcus aureus [21],> 100 µM
same,Km,Escherichia coli [22],53.5 µM
same,Vmax,Escherichia coli [22],4.56 µM/min
same,inhibition at 35.5 µM,Escherichia coli [23],95%
same,IC50,Escherichia coli [24],33.4 µM
same,Drug uptake,Escherichia coli K-12 [25],3.96 µM
O=C(N[C@H](CO)[C@H](O)c1ccc([N+](=O)[O-])cc1)C(Cl)Cl [CHLORAMPHENICOL],IC50,Escherichia coli [1],6.2 µM
same,IC50,Staphylococcus aureus [2],3.1 µM
same,IC50,Escherichia coli [5],15.5 µM
same,Ki,[6],0.88 µM
same,growth inhibition (GI),Staphylococcus aureus [7],Active
same,Ratio IC50,Escherichia coli [26],3
same,growth inhibition (GI),Escherichia coli [9],Active
same,growth inhibition (GI),Escherichia coli [10],Active
same,growth inhibition (GI),Escherichia coli [11],Active
same,IC50,Staphylococcus aureus [12],14.5 µM
same,Vmax/Km,Escherichia coli [13],0.139 min⁻¹
same,IC50,Escherichia coli [14],24.7 µM
same,growth inhibition (GI),Staphylococcus aureus [16],Active
same,IC50,Staphylococcus aureus [17],6 µM
same,IC50,Escherichia coli [18],110 µM
same,growth inhibition (GI),Staphylococcus aureus [20],Active
same,IC50,Staphylococcus aureus [21],8 µM
same,Km,Escherichia coli [22],59.3 µM
same,Vmax,Escherichia coli [22],8.23 µM/min
same,IC50,Escherichia coli [24],2 µM
NCCCN(CCCCN(Cc1ccccc1)Cc1ccccc1)C(=O)CCC(=O)N[C@H](CO)[C@H](O)c1ccc([N+](=O)[O-])cc1,IC50,Escherichia coli [1],9.4 µM
same,IC50,Staphylococcus aureus [2],4.7 µM
same,Activity,Escherichia coli [27],1.14 µmol/g
same,IC50,Escherichia coli [5],9.4 µM
same,inhibition at 9.4 µM,Escherichia coli [28],75%
same,Drug uptake,Escherichia coli K-12 [29],1.06 µM
same,Drug metabolism,Escherichia coli K-12 [30],metabolite_notdetected
same,IC50,Staphylococcus aureus [12],10 µM
same,IC50,Escherichia coli [14],9.4 µM
same,IC50,Staphylococcus aureus [17],9 µM
same,IC50,Escherichia coli [18],19 µM
same,IC50,Staphylococcus aureus [21],7 µM
same,Activity,Escherichia coli [31],0.47 µmol/g
same,inhibition at 9.4 µM,Escherichia coli [32],80%
same,IC50,Escherichia coli [24],9 µM
same,Activity,Escherichia coli [33],13.1 mg/g
